Residue numbers refer to the chain shown, from its start. “Also recorded” adds a separate entry of the source. Read-outs that look alike come from different tables or passages of the source. Square brackets hold non-standard residues; d marks the D form. Ends that are not written are not given here. Phe(4-F) = N[C@@H](Cc1ccc(F)cc1)C(=O)O
Key:
[1] = target: fluorescein-labeled human APLF KBM peptide (human); assay: fluorescence polarisation
[2] = target: fluorescein-labeled human APLF KBM peptide (human); assay: fluorescence polarisation; remark: listed apart in the source
xlKu80 vWA(S229A) [3] = target: T1, xlKu80 vWA(S229A) (Xenopus laevis, UniProt Q6DDS9, C190S/DEL171-188/S229A); assay: 19F NMR binding study, xlKu80 vWA; details: for binding affinity change resulting from S229A mutation: xlKu80 vWA(S229A) compared with unmodified xlKu80 vWA
T1 sequence (Q6DDS9 with tags, fused parts or gaps DEL171-188/C190S/S229A limits assumed): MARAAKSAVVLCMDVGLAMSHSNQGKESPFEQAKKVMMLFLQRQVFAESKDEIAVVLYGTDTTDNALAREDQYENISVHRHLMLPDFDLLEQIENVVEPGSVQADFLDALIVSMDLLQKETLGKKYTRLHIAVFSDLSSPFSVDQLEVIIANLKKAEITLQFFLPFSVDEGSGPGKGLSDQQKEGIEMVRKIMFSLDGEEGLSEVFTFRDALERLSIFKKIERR
Outline: (§1)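 Protein (0.2 mM; wild-type-derived or S229A vWA construct, His-tagged, expressed by autoinduction in E. coli BL21(DE3), Ni-NTA and gel filtration purified) titrated with XLF KBMX peptide carrying 4-fluoro-L-Phe at the penultimate position. Peptide stock held protease inhibitor cocktail. ¹⁹F spectra at 564.279 MHz, 25 °C. Internal standard 0.2 mM 4-fluorobenzamide (−34.9 ppm vs external TFA).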

xlKu80 vWA = target: T2, xlKu80 vWA (Xenopus laevis, UniProt Q6DDS9, C190S/DEL171-188); assay: 19F NMR binding study, xlKu80 vWA; details: 0.2 mM xlKu80 vWA; peptide 0.2, 0.4 and 1.0 mM; 25 °C; 150 mM NaCl, 25 mM HEPES
T2 sequence (Q6DDS9 with tags, fused parts or gaps DEL171-188/C190S limits assumed): T1 sequence (Q6DDS9 with tags, fused parts or gaps DEL171-188/C190S/S229A limits assumed) with A211S
Outline: as §1

xlKu80 vWA(S229A) [4] = target: T1, xlKu80 vWA(S229A); assay: X-ray crystallography of xlKu80 vWA; format: binding; details: crystal of xlKu80 vWA(S229A)-KBMX^XLF, PDB: 6TYX, 1.90 Å

Substance: isolated Xenopus laevis Ku80 von Willebrand A-like domain (xlKu80 vWA) (domain or fragment)
- Kd [1]: 131 nM
- Kd [2]: 0.131 nM

Substance: KPKKKAKGLF*M [fluorinated XLF KBMX peptide]
- 19F NMR linewidth in the presence of vWA(S229A) (xlKu80 vWA(S229A) [3]; 0.2 mM xlKu80 vWA(S229A), 1:1 ratio, 25 °C, 150 mM NaCl, 25 mM HEPES, 1 mM TCEP, 1 mM EDTA, 10 % D2O): 109 Hz
- exchange between 19F resonances of bound and free peptide (xlKu80 vWA(S229A) [3]; 19F NMR, 0.2 mM xlKu80 vWA(S229A) plus 0.2, 0.3, 0.4 mM peptide, 25 °C): slow exchange

Substance: human Ku80 von Willebrand domain (hsKu80 vWA), 1–240 aa, F47Q/F88Q/L234Q/F237Y (from UniProt P13010 1-240) (domain or fragment)
- Kd [1]: 162 nM
- Kd [2]: 0.162 nM

Substance: KBMX^XLF peptide: KBMX peptide from XLF (KPKKKAKGL[Phe(4-F)]M; not fully specified; printed as KPKKKAKGLF*M)
- binding affinity change resulting from S229A mutation (xlKu80 vWA(S229A) [3]; 19F NMR): increases dramatically; also recorded: dramatically increased affinity
- binding affinity change resulting from S229A mutation (xlKu80 vWA(S229A) [3]; 19F NMR, listed as KBMX^XLF motif peptide): capable of binding
- 19F NMR binding to xlKu80 vWA (xlKu80 vWA): negligible
- binding confirmed by X-ray crystallography (xlKu80 vWA(S229A) [4]): further confirmed by X-ray crystallography

From article PMC7495496 (DNA repair, 2019)
